Test results published in ChEMBL document CHEMBL3400013, “Synthesis and biological activity evaluation of hydrazone derivatives based on a Tröger's base skeleton” (Bioorg Med Chem, 2015).
The source made the active and inactive calls. The calls are words filed in the database; no cut-off is given here.

Tests used:
[1] = Metal chelating activity of the compound assessed as formation of Mn2+ complex by UV-vis spectrometry; assay type: physicochemical
[2] = Cytostatic activity against human HCT116 cells after 72 hrs by MTT assay; assay type: functional, cell-based; settings: HCT-116, 72 h
Summary of the method: (§1)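 Cells were seeded at 25,000–30,000 per well and pre-incubated for 24 h at 37°C in 5% CO2. Four-fold compound dilutions were added in duplicate and incubated for 72 h. MTT was added for 1–4 h, and formazan was dissolved in 10% aq SDS (pH 5.5) overnight at 37°C. OD was read at 540 nm. IC50 came from dose-response curves, mean ± SD of eight independent experiments.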

[3] = Cytostatic activity against human CEM-DNR cells after 72 hrs by MTT assay; assay type: functional, cell-based; summary of the method: as §1
Candida albicans = assay: Antifungal activity against Candida albicans up to 200 uM after 24 to 48 hrs by broth microdilution method; assay type: functional, organism-based
CCRF-CEM [4] = assay: Cell cycle arrest in human CCRF-CEM cells assessed as accumulation at S phase at IC50 after 24 hrs by propidium iodide staining-based flow cytometry; assay type: functional
Summary of the method: (§2)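 Cells were then fixed in 70% ethanol, washed in hypotonic citrate buffer, treated with RNase (50 µg/mL) and stained with propidium iodide. Flow cytometry used a 488 nm laser. Apoptosis was scored as the percentage of particles with propidium content below G0/G1.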

MRC5 [5] = assay: Cytostatic activity against human MRC5 cells after 72 hrs by MTT assay; assay type: ADME, cell-based; settings: MRC5, 72 h; summary of the method: as §1
[6] = Metal chelating activity of the compound assessed as formation of Ni2+ complex by UV-vis spectrometry; assay type: physicochemical
Staphylococcus aureus [7] = assay: Antimicrobial activity against methicillin-resistant Staphylococcus aureus MRSA 4591 up to 200 uM after 24 to 48 hrs by broth microdilution method; assay type: functional, organism-based
CCRF-CEM [8] = assay: Cell cycle arrest in human CCRF-CEM cells assessed as accumulation at G0/G1 phase at 5 times IC50 after 24 hrs by propidium iodide staining-based flow cytometry; assay type: functional; summary of the method: as §2
Pseudomonas aeruginosa = assay: Antimicrobial activity against multidrug-resistant Pseudomonas aeruginosa A/16575 up to 200 uM after 24 to 48 hrs by broth microdilution method; assay type: functional, organism-based
[9] = Metal chelating activity of the compound assessed as formation of Mg2+ complex by UV-vis spectrometry; assay type: physicochemical
CCRF-CEM [10] = assay: Induction of apoptosis in human CCRF-CEM cells assessed as apoptotic cells at IC50 after 24 hrs by propidium iodide staining-based flow cytometry; assay type: functional; summary of the method: as §2
CCRF-CEM [11] = assay: Induction of apoptosis in human CCRF-CEM cells assessed as inhibition of DNA synthesis at 5 times IC50 after 24 hrs by propidium iodide/BrdU staining by flow cytometry; assay type: functional; set-up: scale not given: the % may be the effect or the level left
[12] = Metal chelating activity of the compound assessed as formation of Zn2+ complex by UV-vis spectrometry; assay type: physicochemical
[13] = Metal chelating activity of the compound assessed as formation of Co2+ complex by UV-vis spectrometry; assay type: physicochemical
BJ [14] = assay: Cytostatic activity against human BJ cells after 72 hrs by MTT assay; assay type: ADME, cell-based; summary of the method: as §1
[15] = Metal chelating activity of the compound assessed as formation of Ca2+ complex by UV-vis spectrometry; assay type: physicochemical
CCRF-CEM [16] = assay: Cell cycle arrest in human CCRF-CEM cells assessed as accumulation at G2/M phase at IC50 after 24 hrs by propidium iodide staining-based flow cytometry; assay type: functional; summary of the method: as §2
BJ [17] = assay: Selectivity index, ratio of IC50 for human BJ cells to IC50 for human CEM-DNR cells; assay type: functional
[18] = Metal chelating activity of the compound assessed as formation of Fe3+ complex by UV-vis spectrometry; assay type: physicochemical
[19] = Cytostatic activity against human K562-TAX cells after 72 hrs by MTT assay; assay type: functional, cell-based; summary of the method: as §1
CCRF-CEM [20] = assay: Induction of apoptosis in human CCRF-CEM cells assessed as mitotic cells at IC50 after 24 hrs by pH3Ser10+ labeling-based flow cytometry; assay type: functional
A549 [21] = assay: Selectivity index, ratio of IC50 for human MRC5 cells to IC50 for human A549 cells; assay type: functional
[22] = Cytostatic activity against human p53-/- HCT116 cells after 72 hrs by MTT assay; assay type: functional, cell-based; settings: HCT-116, 72 h; summary of the method: as §1
K562 [23] = assay: Selectivity index, ratio of IC50 for human MRC5 cells to IC50 for human K562 cells; assay type: functional
[24] = system: Staphylococcus haemolyticus; assay: Antimicrobial activity against methicillin-resistant Staphylococcus haemolyticus A1/16568 up to 200 uM after 24 to 48 hrs by broth microdilution method; assay type: functional, organism-based
[25] = Metal chelating activity of the compound assessed as formation of Cr3+ complex by UV-vis spectrometry; assay type: physicochemical
[26] = Metal chelating activity of the compound assessed as formation of Cu2+ complex by UV-vis spectrometry; assay type: physicochemical
Nucleic Acid [27] = assay: Binding affinity to DNA (unknown origin) assessed as DNA intercalation by UV-visible spectrophotometry in presence of Co2+; assay type: nucleic-acid assay
CCRF-CEM [28] = assay: Induction of apoptosis in human CCRF-CEM cells assessed as inhibition of DNA synthesis at IC50 after 24 hrs by propidium iodide/BrdU staining by flow cytometry; assay type: functional; set-up: scale not given: the % may be the effect or the level left
HCT-116 [29] = assay: Selectivity index, ratio of IC50 for human MRC5 cells to IC50 for human HCT116 cells; assay type: functional
MRC5 [30] = assay: Selectivity index, ratio of IC50 for human MRC5 cells to IC50 for human K562-TAX cells; assay type: functional
HCT-116 [31] = assay: Selectivity index, ratio of IC50 for human MRC5 cells to IC50 for human p53-/- HCT116 cells; assay type: functional
Nucleic Acid [32] = assay: Binding affinity to DNA (unknown origin) assessed as DNA intercalation by UV-visible spectrophotometry in presence of Fe3+; assay type: nucleic-acid assay
K562 [33] = assay: Cytostatic activity against human K562 cells after 72 hrs by MTT assay; assay type: functional, cell-based; settings: K562, 72 h; summary of the method: as §1
Nucleic Acid [34] = assay: Binding affinity to DNA (unknown origin) assessed as DNA intercalation by UV-visible spectrophotometry in presence of Zn2+; assay type: nucleic-acid assay
A549 [35] = assay: Cytostatic activity against human A549 cells after 72 hrs by MTT assay; assay type: functional, cell-based; settings: A549, 72 h; summary of the method: as §1
CCRF-CEM [36] = assay: Induction of apoptosis in human CCRF-CEM cells assessed as inhibition of RNA synthesis at IC50 after 24 hrs by propidium iodide/BrU staining by flow cytometry; assay type: functional; set-up: scale not given: the % may be the effect or the level left
BJ [37] = assay: Selectivity index, ratio of IC50 for human BJ cells to IC50 for human K562-TAX cells; assay type: functional
Escherichia coli [38] = assay: Antimicrobial activity against multidrug-resistant Escherichia coli C/16702 up to 200 uM after 24 to 48 hrs by broth microdilution method; assay type: functional, organism-based
CCRF-CEM [39] = assay: Cell cycle arrest in human CCRF-CEM cells assessed as accumulation at G0/G1 phase at IC50 after 24 hrs by propidium iodide staining-based flow cytometry; assay type: functional; summary of the method: as §2
Staphylococcus aureus [40] = assay: Antimicrobial activity against Staphylococcus aureus CCM 3953 up to 200 uM after 24 to 48 hrs by broth microdilution method; assay type: functional, organism-based
Escherichia coli [41] = assay: Antimicrobial activity against Escherichia coli CCM 3954 up to 200 uM after 24 to 48 hrs by broth microdilution method; assay type: functional, organism-based
Candida tropicalis = assay: Antifungal activity against Candida tropicalis up to 200 uM after 24 to 48 hrs by broth microdilution method; assay type: functional, organism-based

Structure (SMILES): Cc1ccc(O)c(/C=N/NC(=O)c2ccc3c4c(ccc3c2)N2Cc3c(ccc5cc(C(=O)N/N=C/c6cc(C)ccc6O)ccc35)N(C4)C2)c1
- Activity [1]: Not Active
- IC50 [2]: 0.62 µM
- IC50 [3]: 5.36 µM
- Activity (Candida albicans): inactive
- Activity (CCRF-CEM [4]): 44.83%
- IC50 (MRC5 [5]): 0.27 µM
- Activity [6]: Active
- Activity (Staphylococcus aureus [7]): inactive
- Activity (CCRF-CEM [8]): 38.43%
- Activity (Pseudomonas aeruginosa): inactive
- Activity [9]: Not Active
- Activity (CCRF-CEM [10]): 14.09%
- Activity (CCRF-CEM [11]): 5.17%
- Activity [12]: Active
- Activity [13]: Active
- IC50 (BJ [14]): 0.69 µM
- Activity [15]: Not Active
- Activity (CCRF-CEM [16]): 14.65%
- Ratio IC50 (BJ [17]): 0.1
- Activity [18]: Active
- IC50 [19]: 1.14 µM
- Activity (CCRF-CEM [20]): 1.04%
- Ratio IC50 (A549 [21]): 0.9
- IC50 [22]: 0.45 µM
- Ratio IC50 (K562 [23]): 0.5
- Activity [24]: inactive
- Activity [25]: Not Active
- Activity [26]: Active
- Activity (Nucleic Acid [27]): Active
- Activity (CCRF-CEM [28]): 38.67%
- Ratio IC50 (HCT-116 [29]): 0.8
- Ratio IC50 (MRC5 [30]): 0.4
- Ratio IC50 (HCT-116 [31]): 1.1
- Activity (Nucleic Acid [32]): Active
- IC50 (K562 [33]): 0.9 µM
- Activity (Nucleic Acid [34]): Active
- IC50 (A549 [35]): 0.54 µM
- Activity (CCRF-CEM [36]): 33.57%
- Ratio IC50 (BJ [37]): 0.4
- Activity (Escherichia coli [38]): inactive
- Activity (CCRF-CEM [39]): 40.52%
- Activity (Staphylococcus aureus [40]): inactive
- Activity (Escherichia coli [41]): inactive
- Activity (Candida tropicalis): inactive

Structure (SMILES): COC(=O)c1ccc(O)c(/C=N/NC(=O)c2ccc3c4c(ccc3c2)N2Cc3c(ccc5cc(C(=O)N/N=C/c6cc(C(=O)OC)ccc6O)ccc35)N(C4)C2)c1
- Activity [1]: Not Active
- IC50 [2]: 10.3 µM
- IC50 [3]: 28.2 µM
- Activity (Candida albicans): inactive
- Activity (CCRF-CEM [4]): 38.54%
- IC50 (MRC5 [5]): 95.4 µM
- Activity [6]: Active
- Activity (Staphylococcus aureus [7]): inactive
- Activity (CCRF-CEM [8]): 31.26%
- Activity (Pseudomonas aeruginosa): inactive
- Activity [9]: Not Active
- Activity (CCRF-CEM [10]): 12.85%
- Activity (CCRF-CEM [11]): 54.61%
- Activity [12]: Active
- Activity [13]: Active
- IC50 (BJ [14]): 87.4 µM
- Activity [15]: Not Active
- Activity (CCRF-CEM [16]): 12.83%
- Ratio IC50 (BJ [17]): 3.2
- Activity [18]: Active
- IC50 [19]: 21.2 µM
- Activity (CCRF-CEM [20]): 1.19%
- Ratio IC50 (A549 [21]): 7.7
- IC50 [22]: 9.47 µM
- Ratio IC50 (K562 [23]): 9.4
- Activity [24]: inactive
- Activity [25]: Not Active
- Activity [26]: Active
- Activity (Nucleic Acid [27]): Active
- Activity (CCRF-CEM [28]): 46.43%
- Ratio IC50 (HCT-116 [29]): 8.9
- Ratio IC50 (MRC5 [30]): 4.3
- Ratio IC50 (HCT-116 [31]): 9.7
- Activity (Nucleic Acid [32]): Active
- IC50 (K562 [33]): 9.76 µM
- Activity (Nucleic Acid [34]): Active
- IC50 (A549 [35]): 11.9 µM
- Activity (CCRF-CEM [36]): 28.66%
- Ratio IC50 (BJ [37]): 4.3
- Activity (Escherichia coli [38]): inactive
- Activity (CCRF-CEM [39]): 48.63%
- Activity (Staphylococcus aureus [40]): inactive
- Activity (Escherichia coli [41]): inactive
- Activity (Candida tropicalis): inactive
